Structures are written as SMILES.

Experiment [1] has as its system AGS. Description: Induction of apoptosis in human AGS cells assessed as live cells at 10 uM after 36 hrs by Annexin-V-FITC/propidium iodide staining based flow cytometry (reference value: 92.84%). Type of experiment: functional.
The test system of experiment [2] is AGS. Description: Synergistic antiproliferative activity against human AGS cells assessed as combination index constant at 1.25 uM after 48 hrs in presence of 10 nM BTZ by CCK8 assay. In kind it is functional. An outline of the steps:
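AGS cells at 6×10^3/well attached for 12 h, then exposed for 48 h to compound, bortezomib, or both at set concentrations. CCK-8 added for 4 h, then OD read at 450 nm. Inhibition rates E used for q = E(combo)/(E1+E2−E1×E2). Triplicate experiments.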
(In general: Tetrazolium dyes change colour on reduction, which living cells bring about.)

The target of experiment [3] is T1, NEDD8 activating enzyme (Homo sapiens) (UniProt Q8TBC4+Q13564). In words: Inhibition of recombinant human NAE assessed as reduction in Ubc12-NEDD8 conjugation level pretreated for 10 mins followed by Mg2+ and ATP addition measured after 60 mins by Western blot analysis. Type of experiment: protein-complex assay. An outline of the steps: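 Cell-free assay with recombinant human NAE 2.5 µM, NEDD8 250 µM and E2 Ubc12 50 µM (stock concentrations) plus inhibitor, preincubated 10 min at 37 °C. Reaction started with 10 mM Mg2+/ATP (stock), run 60 min at 37 °C, quenched with EDTA. Non-reducing 15% SDS-PAGE, Ubc12-NEDD8 thioester detected by western blot. No-ATP negative control.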
In general terms: Immunoblotting shows a protein as a band on a membrane.

The target of experiment [4] is Inhibitor of nuclear factor kappa-B kinase subunit beta (Homo sapiens) (UniProt O14920). Description: Inhibition of IKKB (unknown origin) at 30 uM relative to control.
Inhibitor of nuclear factor kappa-B kinase subunit beta (Homo sapiens), sequence (O14920 whole entry): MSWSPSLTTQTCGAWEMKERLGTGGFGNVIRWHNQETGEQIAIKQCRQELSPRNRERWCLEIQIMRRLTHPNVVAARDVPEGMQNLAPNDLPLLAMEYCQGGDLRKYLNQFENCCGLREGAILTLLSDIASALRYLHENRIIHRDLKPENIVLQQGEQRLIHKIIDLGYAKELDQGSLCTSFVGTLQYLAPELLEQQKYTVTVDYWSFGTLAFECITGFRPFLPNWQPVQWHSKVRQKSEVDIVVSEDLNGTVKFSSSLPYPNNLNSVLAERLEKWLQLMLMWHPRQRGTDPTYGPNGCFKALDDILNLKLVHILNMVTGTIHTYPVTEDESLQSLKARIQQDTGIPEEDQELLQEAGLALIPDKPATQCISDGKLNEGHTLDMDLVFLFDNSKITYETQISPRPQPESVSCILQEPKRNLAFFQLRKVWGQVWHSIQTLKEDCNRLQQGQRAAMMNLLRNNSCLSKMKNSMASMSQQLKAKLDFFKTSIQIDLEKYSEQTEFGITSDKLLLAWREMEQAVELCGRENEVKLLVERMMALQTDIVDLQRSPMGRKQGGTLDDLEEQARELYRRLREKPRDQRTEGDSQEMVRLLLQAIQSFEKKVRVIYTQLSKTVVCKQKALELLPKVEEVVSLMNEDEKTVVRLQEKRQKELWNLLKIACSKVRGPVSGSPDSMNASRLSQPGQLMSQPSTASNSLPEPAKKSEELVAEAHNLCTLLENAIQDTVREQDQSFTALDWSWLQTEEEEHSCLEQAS
Experiment [5] relates to AGS. Description: Induction of apoptosis in human AGS cells assessed as necrotic cells at 8 uM after 36 hrs by Annexin-V-FITC/propidium iodide staining based flow cytometry (reference value: 1.01%). Type of experiment: functional.
Experiment [6] relates to HCT-116. Description: Antiproliferative activity against human HCT116 cells after 48 hrs by CCK8 assay. Type of experiment: functional, cell-based. The note with it: HCT-116, 48 h. The procedure, abridged: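 Cells seeded at 6 × 10^3 cells/well and left 12 h at 37 °C, 5% CO2. Medium then replaced with serial compound dilutions, bortezomib as positive control. After 48 h, CCK-8 added for 4 h and absorbance read at 450 nm. Three repeats; IC50 from normalized nonlinear regression of inhibition curves.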

For experiment [7], the target named is T1, NEDD8 activating enzyme (Homo sapiens). In words: Inhibition of NAE in human AGS cells assessed as reduction in Ubc12-NEDD8 conjugation level after 24 hrs by Western blot analysis. Type of experiment: cell-based. An outline of the steps:
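AGS cells given 2, 4, 6, 8 or 10 μM compound or 0.1% DMSO for 24 h, washed in ice-cold PBS and lysed in RIPA on ice. Equal protein loads run by SDS-PAGE: non-reducing for NEDD8/SUMO/Ub conjugates, reducing for p27, NRF2, CDT1 and cleaved caspase-3. Blotted to PVDF with primary antibody overnight at 4 °C and HRP secondary, ECL detection, densitometry. Three repeats.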

For experiment [8], the system named is AGS. Description: Induction of apoptosis in human AGS cells assessed as necrotic cells at 10 uM after 36 hrs by Annexin-V-FITC/propidium iodide staining based flow cytometry (reference value: 1.01%). Type of experiment: functional. For orientation: A flow cytometer gives signals particle by particle.

As usually defined, the inhibition is the share of the control response that was lost under treatment. As a reminder, the IC50 is the concentration needed to halve the response being measured. Consider `O=c1cc(-c2ccc(-c3ccccc3)cc2)c2ccc(N3CCC(NCCc4ccccc4)CC3)cc2o1`, for which the results for the Activity in experiment [1], in experiment [5] and in experiment [8] were 7.4%, 4.71% and 9.14%, respectively. The CI in experiment [2] stood at 1.75. Moreover, the inhibition entry in experiment [3] is “Dose-dependent effect”; in experiment [4], 1.07%; in experiment [7] it was “Dose-dependent effect”. Further, the midpoint of inhibition in experiment [6], the IC50, lay at 1.33 µM.

The record behind these values is ChEMBL document CHEMBL4270526, “A novel NAE/UAE dual inhibitor LP0040 blocks neddylation and ubiquitination leading to growth inhibition and apoptosis of cancer cells” (Eur J Med Chem, 2018).
